core dimer inh: inhibitors of HCV core protein dimerization, primary screen, biochemical, TR-FRET, high-throughput | TR-FRET GST/Flag-core106 dimerization, 1536-well | inhibition, % at 5 µM | 300,000 compounds, 0.33% hits;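 active = inhibition above the mean of all tested compounds plus 3 SD, set per screening campaign, cut at about 45% in these data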
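Material: GST/Flag-tagged HCV core106 proteins. Incubation: 4 h, 22.5 °C incubation. Read-out basis: inhibition (%) from 671 over 617 nm ratio. Measured by: TR-FRET, excitation 340 nm, emission 617 and 671 nm.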
HSF1 inh: HSF1 inhibitors in luciferase reporter cells, primary screen, cell-based, NIH3T3, luminescence; 300,000 compounds, 0.77% hits; NIH3T3-HGL HSE-luciferase, MG132-induced, luminescence 8 h; stronger effect = lower value; AID 2098, 2009; activity change, negative = inhibition, % at 7.5 µM (by protocol);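 active = more than half of replicate wells show activity change below -50%, luminescence cut by over half; inconclusive = some wells, but at most half, below -50%; inactive = no replicate well below -50%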;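 note: luciferase reports HSF-1 transcriptional activity via heat shock element; 0% = median of DMSO wells and -100% = zero luminescence signal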
HSF-1 act: HSF-1 activators, primary screen, NIH3T3-HGL cells, MG132 stress, luminescence, single point; 300,000 compounds, 1.7% hits; activation, % at 9 µM; NIH3T3-HGL HSF-1 luciferase reporter, 8 h; 100% = twice DMSO control signal; AID 504408, 2011;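 active = mean replicate activation of at least 50% with a set share of replicates each reaching 50%; inconclusive = only one of those two conditions met; inactive = mean below 50% and too few replicates reaching it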;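 note: 0% = median of the neutral control wells and 100% = twice that signal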
HCV NS3 hel inh: inhibitors of HCV NS3 helicase, primary screen, biochemical, Cy5 molecular beacon fluorescence; Hepatitis C virus NS3 helicase; NS3 helicase DNA unwinding; inhibition, % at 10.9 µM; 290,000 compounds, 0.56% hits;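 active = inhibition above the mean of all tested compounds plus 3 SD, set per campaign, cut at about 35% in these data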;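 note: 0% = DMSO wells and 100% = thioflavine S control wells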
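Measured by: Cy5 fluorescence, 0 and 60 min reads / Assay system: NS3 helicase fragment of HCV / Control set: low DMSO, high thioflavine S at 110 µM / Times: 1 h reaction at 25 °C, ATP-initiated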
DNA FID counter: compounds displacing fluorescent DNA intercalator, primary screen, artefact control for HCV NS3 helicase inhibitor project, biochemical, FID fluorescence. DNA fluorescent intercalator displacement. inhibition, % at 7.9 µM. 290,000 compounds, 0.17% hits. AID 1845, 2009; in the data active = inhibition above about 37%;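 note: 0% = vehicle and 100% = reference compound; higher means more ethidium bromide displaced from hairpin DNA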
HSP90 inh: HSP90 inhibitors, primary screen, cell lysate, luminescence | Rabbit reticulocyte lysate, luciferase refolding luminescence, 3 h | inhibition, % at 5.6 µM | 290,000 compounds, 0.91% hits;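 active = inhibition above the screen-wide mean plus 3 SD, computed separately per campaign, cut at about 16% in these data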;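 note: 0% = DMSO wells and 100% = 60 µM geldanamycin wells; inhibitors lower the luminescence because luciferase stays unfolded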
* marks the source's active call; other numbers are inactive results; ? = inconclusive; . = no result given. An excerpt weighted towards active compounds, which were near 3.9% of everything screened.

SMILES | core dimer inh | HSF1 inh | HSF-1 act | HCV NS3 hel inh | DNA FID counter | HSP90 inh
CCOc1ccccc1NC(=O)COC(=O)Cc1ccc(-c2ccccc2)cc1 | 4.9 | . | . | 4.4 | -7.2 | 2.1
O=C(COc1ccc(Cl)cc1)NCCN1CCCC1 | 2.7 | 1.3 | -0.5 | 0.6 | -0.5 | -3.3
C/C(CC(=O)N(C(C)C)C(C)C)=N\NC(=O)c1ccccc1Br | 1.2 | 0.4 | 13.1 | -11.0 | -5.3 | -9.3
CCN(Cc1ccccc1)C(=O)c1oc2ccc(C)cc2c1C | 5.3 | 5.4 | 21.2 | -10.7 | -27.4 | -1.3
CCOC(=O)c1sc(NC(=O)Nc2ccccc2)cc1C | 1.0 | 28.2 | 82.1* | -15.4 | 8.5 | -2.5
CCN(CC)C(=O)COC(=O)c1ccc(C)c(NC(=O)c2ccco2)c1 | 0.9 | -59.2* | -67.0 | 8.6 | -9.3 | -2.0
CCOC(=O)CN1C=C(c2ccc3ccccc3n2)C(C[N+](=O)[O-])c2ccccc21 (centres undefined) | 4.4 | 58.8 | 93.8* | -13.2 | 0.5 | -0.1
CCN(CC)S(=O)(=O)c1ccc2oc(C(=O)NC3CC3)c(C)c2c1 | -11.2 | 9.1 | 14.6 | 1.1 | -22.3 | -0.3
Cc1nc([N+](=O)[O-])c(Br)n1CC(=O)c1ccc2ccccc2c1 | 23.1 | 117.6 | 159.1* | 4.2 | -2.7 | 16.5*
CCOC(=O)c1ccc(NC(=S)N2CCCC(C)C2)cc1 (centres undefined) | 1.2 | 26.2 | 61.9* | -5.5 | -13.6 | 0.5
COc1ccc(-c2nnc3ccc(SCC(=O)NCC4CCCO4)nn23)cc1 (centres undefined) | 0.8 | 30.5 | 95.3* | 17.8 | -20.4 | 9.6
CCOc1cc(NC(=O)Nc2ccc(F)cc2)c(OCC)cc1NC(=O)CC | -9.2 | -12.7 | -12.9 | -22.5 | -17.7 | 0.8
Cn1c(=O)[nH]c(=O)c2c1nc(N1CCCCC1)n2CCOc1ccccc1 | 5.3 | -1.0 | 32.7 | -9.2 | -6.5 | 3.7
CN1CCSc2ccc(C(=O)Nc3cc(F)ccc3F)cc21 | 6.1 | 53.1 | 76.0* | -15.6 | -5.3 | -0.6
Cc1cccc(Nc2ncccc2C(=O)O)c1C | 2.7 | -58.4* | -67.0 | -0.8 | 0.9 | 4.2
COc1ccc2oc3ccc(OC)cc3c(=O)c2c1 | 7.0 | 18.1 | 32.4 | -1.3 | -0.1 | -5.2
O=C(C1=C[C@@H](c2ccc(C(F)(F)F)cc2)C[C@@H](OCc2ccc(CO)cc2)O1)N1CCN(Cc2ccc3c(c2)OCO3)CC1 | 3.1 | -11.0 | -5.9 | -35.9 | -15.1 | 7.4
Fc1ccc(-c2cc(C(F)(F)F)nc(NCc3cccs3)n2)cc1 | -11.7 | . | . | -4.1 | 1.0 | 0.0
COc1ccc(-c2n(CC(=O)OC3CC(C)CCC3C(C)C)c3ccccc3[n+]2C)cc1 (centres undefined) | . | -11.7 | -23.0 | -73.4 | 36.3 | -0.1
CCC1C(=NO)C(CC)C(c2ccccc2)NC1c1ccccc1 (centres undefined) | -0.5 | 12.0 | 59.3* | 3.8 | -2.9 | -3.2
CC1CCN(Cc2nc(-c3ccccc3)no2)CC1 | 3.0 | 16.3 | 26.0 | -6.1 | -1.7 | 0.6
COc1ccc(S(=O)(=O)N(CC(=O)N2CCN(C)CC2)c2ccc(C)cc2)cc1Br | . | -17.6 | -4.1 | -45.5 | 15.6 | 0.5
CSC1=NC2(C[C@H]2c2ccccc2)C(=O)N1C (some centres undefined) | -4.3 | -3.9 | -10.9 | . | . | .
Cc1ccc2c(c1)sc1nc(=O)n(-c3ccccc3)c(=O)n12 | -4.0 | 31.6 | 58.1* | 15.9 | -3.2 | 2.7
COCCn1nnnc1C(C(C)C)N1CCN(C(=O)c2ccco2)CC1 (centres undefined) | -2.4 | -10.5 | 3.4 | 9.7 | -3.5 | 2.8
SMILES | core dimer inh | HSF1 inh | HSF-1 act | HCV NS3 hel inh | DNA FID counter | HSP90 inh
O=C1/C(=C/c2ccc([N+](=O)[O-])cc2)C=C(c2ccccc2)N1c1ccccc1 | 3.1 | 16.7 | 35.4 | 7.3 | 2.4 | -1.6
O=C(COC(=O)COc1ccc(Cl)cc1Cl)Nc1cccnc1Cl | -3.4 | 13.4 | 62.7* | 0.5 | -1.1 | 3.0
COc1ccc(-c2cc(C(F)(F)F)nc(N)n2)cc1 | 0.0 | 2.3 | -1.6 | 3.7 | 9.4 | 1.3
CC(=O)c1cc(F)ccc1OCC(=O)N1CCN(c2ccc(F)cc2)CC1 | -3.9 | . | . | 3.1 | -30.2 | 2.9
CC(C)NC(=O)[C@@H]1C[C@@]1(C)[C@@H](NC(=O)OCc1ccccc1)c1ccccc1 | 5.0 | 1.0 | 7.2 | -2.8 | -29.5 | -0.1
COc1cccc2c1OC1(C)CC2NC(=O)N1c1cccc(C(=O)Nc2ccc3c(c2)OCCO3)c1 (centres undefined) | 1.4 | -26.1 | -25.4 | -2.7 | -26.8 | 2.4
Cn1c(C(=O)N2CCc3ccccc3C2)cc2oc3ccccc3c21 | 11.1 | 41.5 | 65.9* | -8.4 | -13.9 | -3.3
O=C(COc1ccc(Cl)cc1)NCCN1CCCCC1 | 2.2 | -55.5* | -63.9 | 3.1 | 0.5 | 0.1
Cc1c(C(=O)OCCOc2ccc(Br)cc2)sc(=S)n1C | -13.4 | -1.6 | -11.3 | 1.2 | 2.6 | -1.5
Cc1cc(-c2ccc(C(C)C)c(S(=O)(=O)NCCN3CCC(C)CC3)c2)on1 | -0.9 | 15.0 | 66.7* | -30.0 | 32.6 | 1.5
Cc1ccccc1C(=O)Nn1cnc2ccccc2c1=O | -1.4 | 12.3 | 9.8 | -1.1 | -0.2 | -2.7
Cc1ccc(O)c(NC(=O)CCC2CCCCC2)c1 | 2.5 | 78.0 | 151.4* | -9.2 | -4.2 | 0.5
Cc1ccc(CNC(=O)c2ccc3nc4[nH]c5ccccc5c4nc3c2)cc1 | . | -76.1* | -77.3 | -4.5 | 0.5 | -5.6
O=c1c2sc(-c3ccccc3)cc2nc2n1CCCCC2 | 4.8 | 32.3 | 55.5* | 0.4 | -10.6 | 3.0
CC(C)CN(C(=O)c1cccs1)C1CCS(=O)(=O)C1 (centres undefined) | . | 19.1 | 62.3* | . | . | .
C=C1N(C)c2cc([N+](=O)[O-])c(N)cc2C1(C)C | -16.3 | 8.7 | 20.4 | -7.1 | 10.2 | -0.5
N/C(=N\OC(=O)N1CCOCC1)c1ccc(Br)cc1 | -5.9 | 6.8 | 24.5 | -3.2 | -1.8 | -0.2
CCn1cc(C(=O)NCc2ccco2)c(=O)c2cc(F)c(N3CCN(C(=O)c4ccco4)CC3)cc21 | 55.9* | -2.8 | 13.4 | 1.0 | -24.0 | 1.7

Source: PubChem BioAssay
